# Laboratory results taken from publication PMC9801203 (Poultry Science, 2022).
# Where two headings read alike, the source gives them in different places. Marks after values point to notes of the source that are not given here.
# Assays:
# IHKE cells = conditions: cytotoxicity, ref Bittner et al., 2015; cited from earlier work
# [1] = pigs; ref Harwig et al., 1983; cited from earlier work
# chicken embryos [2] = conditions: 1 µg/egg, after 9 d of incubation; ref Hassan et al. (2012a); cited from earlier work
# embryos of Danio rerio = conditions: ref Haq et al., 2016; cited from earlier work
# HeLa cells = conditions: acute toxicity, ref Xiao et al., 1996; cited from earlier work
# [3] = chickens; ref Galtier et al., 1981; cited from earlier work
# [4] = humans, calculated; ref Sueck et al. (2019b); cited from earlier work
# chicken embryos [5] = format: in vivo, Gallus gallus domesticus; conditions: for effect on chick quality (in words): compared with control group; for Early dead embryos: embryos dead up to 7 d of incubation; for Late dead embryos: embryos died after 7 d of incubation; for Hatchability: hatchability of fertile eggs; for BW: hatched chicks; for BW / Chicks quality: Average score of chicks with score <100: mean ± SD; for Chicks quality: Average score of all chicks: maximum score 100, mean ± SD
# How it was run: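 Hatching eggs in groups of 30 per repetition: one control without puncture, one punctured without injection. A 0.5 mm needle puncture delivered 0.25, 0.50 or 0.75 µg/egg in 50 µL ultrapure water (sonicated, autoclaved 108°C, 3 min); the site was sealed with plaster. Incubation at 37.5–38.5°C and 50–60% RH, turned 45° every 2 h. Candling at days 6 and 18; early deaths ≤7 d. Hatched chicks were weighed and quality-scored (maximum 100).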
# [6] = toxin levels in tissues of hatched chicks after in ovo injection; format: in vivo, Gallus gallus domesticus; conditions: for Toxin level in heart / Toxin level in kidneys / Toxin level in liver / Toxin level in serum / Toxin level in yolk sac: hatched chicks, mean ± SD; for presence as potential metabolite of OTA and 2’R-OTA in isolated organs: chicks after in ovo injection of OTA or 2’R-OTA
# How it was run: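 Eggs (30/group) punctured with a 0.5 mm needle, injected with test compound at 0.25, 0.50 or 0.75 µg/egg in 50 µL ultra-pure water, sealed; incubated 37.5–38.5°C, 50–60% RH, turned 45° every 2 h. Hatched chicks decapitated; serum and tissues (200 mg) deconjugated with β-glucuronidase/arylsulfatase overnight at 37°C, acetonitrile-based extraction, ¹³C₂₀-OTA internal standard, HPLC-MS/MS positive mode.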
# [7] = tested on: chicken embryo fibroblasts cell line SL-29 (ATCC CRL1590); assay: MTT cytotoxicity assay, 48 h exposure; format: cell-based, Gallus gallus
# How it was run: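 SL-29 chicken embryo fibroblasts were grown in DMEM with 5% FBS, 5% tryptose phosphate broth, 2 mM L-glutamine and penicillin/streptomycin at 37°C and 5% CO2. Cells were exposed to a ten-point twofold dilution series for 48 h at 37°C and 5% CO2. MTT (5 mg/mL stock in PBS) was added for 4 h and removed. Formazan was dissolved in DMSO and absorbance read at 510 nm. Samples below 50% were considered toxic.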
# [8] = tested on: serum-free cultures of embryonic brains of Tetra SL chick stage 29; conditions: 8-day exposure, embryonic chick brain cultures; ref Bruinink et al. (1998); cited from earlier work
# [9] = tested on: human liver carcinoma cell line HepG2; conditions: HepG2 cells; ref Cramer et al. (2010); cited from earlier work
# [10] = MTT reduction, SL-29 cells, 48 h exposure
smiles,measurement,setting,value
"C[C@@H]1Cc2c(Cl)cc(C(=O)N[C@@H](Cc3ccccc3)C(=O)O)c(O)c2C(=O)O1 [OTA, ochratoxin A]",IC50,IHKE cells,0.5 µM
same,order of organs in which the toxin accumulated,[1],kidneys > liver > muscle tissue and fat
same,embryo defect: beak hypoplasia,chicken embryos [2],45%
same,embryo defect: beak retrognathism,chicken embryos [2],12%
same,embryo defect: cleft spine,chicken embryos [2],10%
same,embryo defect: exencephaly,chicken embryos [2],4%
same,embryo defect: microphthalmia,chicken embryos [2],35%
same,embryo defect: no eye development,chicken embryos [2],49%
same,embryo defect: nonunited abdominal integuments,chicken embryos [2],8%
same,embryo defect: reduced body weight,chicken embryos [2],15%
same,teratogenicity and mortality (in words),embryos of Danio rerio,high OTA teratogenicity
same,IC50,HeLa cells,5 µM
same,half-life,[3],4.1 h
same,biological half-life,[4],1 mo
same,effect on chick quality (in words),chicken embryos [5],considerably reduced the number of chicks with a score of 100
same,Chicks quality: Chicks with score 100,chicken embryos [5]; in ovo injection 0.25 µg/egg,82.7%^bc
same,Early dead embryos,chicken embryos [5]; in ovo injection 0.25 µg/egg,12.2%^b
same,Late dead embryos,chicken embryos [5]; in ovo injection 0.25 µg/egg,4.4%^b
same,Hatchability,chicken embryos [5]; in ovo injection 0.25 µg/egg,58.9%^b
same,BW,chicken embryos [5]; in ovo injection 0.25 µg/egg,41.53 ± 3.06^a g
same,Chicks quality: Average score of all chicks,chicken embryos [5]; in ovo injection 0.25 µg/egg,97.02 ± 9.51^b
same,Chicks quality: Average score of chicks with score <100,chicken embryos [5]; in ovo injection 0.25 µg/egg,82.78 ± 17.33^a
same,Early dead embryos,chicken embryos [5]; in ovo injection 0.50 µg/egg,12.2%^b
same,Late dead embryos,chicken embryos [5]; in ovo injection 0.50 µg/egg,8.9%^b
same,Hatchability,chicken embryos [5]; in ovo injection 0.50 µg/egg,50.0%^ab
same,BW,chicken embryos [5]; in ovo injection 0.50 µg/egg,41.59 ± 3.12^a g
same,Chicks quality: Average score of all chicks,chicken embryos [5]; in ovo injection 0.50 µg/egg,98.77 ± 4.52^b
same,Chicks quality: Average score of chicks with score <100,chicken embryos [5]; in ovo injection 0.50 µg/egg,88.00 ± 9.27^a
same,Chicks quality: Chicks with score 100,chicken embryos [5]; in ovo injection 0.75 µg/egg,63.3%^a
same,Early dead embryos,chicken embryos [5]; in ovo injection 0.75 µg/egg,31.1%^d
same,Late dead embryos,chicken embryos [5]; in ovo injection 0.75 µg/egg,4.4%^b
same,Hatchability,chicken embryos [5]; in ovo injection 0.75 µg/egg,35.6%^a
same,BW,chicken embryos [5]; in ovo injection 0.75 µg/egg,41.42 ± 3.71^a g
same,Chicks quality: Average score of all chicks,chicken embryos [5]; in ovo injection 0.75 µg/egg,91.03 ± 19.55^a
same,Chicks quality: Average score of chicks with score <100,chicken embryos [5]; in ovo injection 0.75 µg/egg,75.55 ± 26.30^b
same,Toxin level in heart,[6]; in ovo injection 0.25 µg/egg,0.00 ± 0.00a µg/kg
same,Toxin level in kidneys,[6]; in ovo injection 0.25 µg/egg,2.70 ± 0.07 µg·days/kg
same,Toxin level in liver,[6]; in ovo injection 0.25 µg/egg,4.37 ± 0.04 µg·days/kg
same,Toxin level in serum,[6]; in ovo injection 0.25 µg/egg,0.22 ± 0.00b µg/kg
same,Toxin level in yolk sac,[6]; in ovo injection 0.25 µg/egg,7.04 ± 0.08c µg/kg
same,Toxin level in heart,[6]; in ovo injection 0.50 µg/egg,0.25 ± 0.01b µg/kg
same,Toxin level in kidneys,[6]; in ovo injection 0.50 µg/egg,4.56 ± 0.21e µg/kg
same,Toxin level in liver,[6]; in ovo injection 0.50 µg/egg,7.12 ± 0.19e µg/kg
same,Toxin level in serum,[6]; in ovo injection 0.50 µg/egg,0.31 ± 0.00c µg/kg
same,Toxin level in yolk sac,[6]; in ovo injection 0.50 µg/egg,10.43 ± 0.21e µg/kg
same,Toxin level in heart,[6]; in ovo injection 0.75 µg/egg,0.59 ± 0.01 µg·days/kg
same,Toxin level in kidneys,[6]; in ovo injection 0.75 µg/egg,11.83 ± 0.35g µg/kg
same,Toxin level in liver,[6]; in ovo injection 0.75 µg/egg,16.02 ± 0.28g µg/kg
same,Toxin level in serum,[6]; in ovo injection 0.75 µg/egg,0.61 ± 0.01e µg/kg
same,Toxin level in yolk sac,[6]; in ovo injection 0.75 µg/egg,12.40 ± 0.31f µg/kg
same,IC50,"[7]; Gallus gallus, Fibroblast, 48 h",0.24 µM
"C[C@@H]1Cc2c(Cl)cc(C(=O)O)c(O)c2C(=O)O1 [OTα, α-ochratoxin]",nontoxic up to (concentration),IHKE cells,≥ 50 µM
same,teratogenicity and mortality (in words),embryos of Danio rerio,negligible teratogenicity and mortality
same,IC50,HeLa cells,560 µM
same,presence as potential metabolite of OTA and 2’R-OTA in isolated organs,[6],not found in any of the organs tested above the LOD
same,neurotoxic effects not observed up to (concentration),[8],≥ 15 µM
same,IC50,[7]; [10],5.26 µM
"C[C@@H]1Cc2ccc(C(=O)N[C@@H](Cc3ccccc3)C(=O)O)c(O)c2C(=O)O1 [OTB, ochratoxin B]",presence as potential metabolite of OTA and 2’R-OTA in isolated organs,[6],not found in any of the organs tested above the LOD
same,IC50,[7]; [10],7.96 µM
"C[C@@H]1Cc2c(Cl)cc(C(=O)N[C@H](Cc3ccccc3)C(=O)O)c(O)c2C(=O)O1 [2’R-OTA, 2’R-ochratoxin A]",biological half-life,[4],approx. 6 mo
same,effect on chick quality (in words),chicken embryos [5],did not reduce chick quality
same,Chicks quality: Chicks with score 100,chicken embryos [5]; in ovo injection 0.25 µg/egg,96.6%^c
same,Early dead embryos,chicken embryos [5]; in ovo injection 0.25 µg/egg,14.4%^bc
same,Late dead embryos,chicken embryos [5]; in ovo injection 0.25 µg/egg,6.6%^b
same,Hatchability,chicken embryos [5]; in ovo injection 0.25 µg/egg,61.1%^b
same,BW,chicken embryos [5]; in ovo injection 0.25 µg/egg,41.83 ± 2.54^a g
same,Chicks quality: Average score of all chicks,chicken embryos [5]; in ovo injection 0.25 µg/egg,98.97 ± 5.57^b
same,Chicks quality: Average score of chicks with score <100,chicken embryos [5]; in ovo injection 0.25 µg/egg,80.00 ± 0.00^a
same,Chicks quality: Chicks with score 100,chicken embryos [5]; in ovo injection 0.50 µg/egg,68.6%^ab
same,Early dead embryos,chicken embryos [5]; in ovo injection 0.50 µg/egg,15.5%^bc
same,Late dead embryos,chicken embryos [5]; in ovo injection 0.50 µg/egg,4.4%^b
same,Hatchability,chicken embryos [5]; in ovo injection 0.50 µg/egg,58.9%^b
same,BW,chicken embryos [5]; in ovo injection 0.50 µg/egg,41.59 ± 2.91^a g
same,Chicks quality: Average score of all chicks,chicken embryos [5]; in ovo injection 0.50 µg/egg,96.03 ± 8.37^ab
same,Chicks quality: Average score of chicks with score <100,chicken embryos [5]; in ovo injection 0.50 µg/egg,87.36 ± 10.85^a
same,Chicks quality: Chicks with score 100,chicken embryos [5]; in ovo injection 0.75 µg/egg,70.8%^b
same,Early dead embryos,chicken embryos [5]; in ovo injection 0.75 µg/egg,21.1%^c
same,Late dead embryos,chicken embryos [5]; in ovo injection 0.75 µg/egg,11.1%^c
same,Hatchability,chicken embryos [5]; in ovo injection 0.75 µg/egg,46.7%^b
same,BW,chicken embryos [5]; in ovo injection 0.75 µg/egg,42.43 ± 2.90^a g
same,Chicks quality: Average score of all chicks,chicken embryos [5]; in ovo injection 0.75 µg/egg,94.08 ± 14.62^ab
same,Chicks quality: Average score of chicks with score <100,chicken embryos [5]; in ovo injection 0.75 µg/egg,79.71 ± 21.88^ab
same,Toxin level in heart,[6]; in ovo injection 0.25 µg/egg,0.00 ± 0.00a µg/kg
same,Toxin level in kidneys,[6]; in ovo injection 0.25 µg/egg,1.18 ± 0.07b µg/kg
same,Toxin level in liver,[6]; in ovo injection 0.25 µg/egg,1.11 ± 0.02b µg/kg
same,Toxin level in serum,[6]; in ovo injection 0.25 µg/egg,0.38 ± 0.00 µg·days/kg
same,Toxin level in yolk sac,[6]; in ovo injection 0.25 µg/egg,4.65 ± 0.04b µg/kg
same,Toxin level in heart,[6]; in ovo injection 0.50 µg/egg,0.32 ± 0.02c µg/kg
same,Toxin level in kidneys,[6]; in ovo injection 0.50 µg/egg,1.59 ± 0.07c µg/kg
same,Toxin level in liver,[6]; in ovo injection 0.50 µg/egg,2.81 ± 0.16c µg/kg
same,Toxin level in serum,[6]; in ovo injection 0.50 µg/egg,0.30 ± 0.00c µg/kg
same,Toxin level in yolk sac,[6]; in ovo injection 0.50 µg/egg,7.52 ± 0.26 µg·days/kg
same,Toxin level in heart,[6]; in ovo injection 0.75 µg/egg,0.87 ± 0.02e µg/kg
same,Toxin level in kidneys,[6]; in ovo injection 0.75 µg/egg,5.19 ± 0.14f µg/kg
same,Toxin level in liver,[6]; in ovo injection 0.75 µg/egg,12.68 ± 0.10f µg/kg
same,Toxin level in serum,[6]; in ovo injection 0.75 µg/egg,1.87 ± 0.02f µg/kg
same,Toxin level in yolk sac,[6]; in ovo injection 0.75 µg/egg,19.83 ± 0.63g µg/kg
same,cytotoxic effect relative to OTA,[9],approx. Tenfold lower cytotoxic effect
same,IC50,[7]; [10],6.54 µM
